The nature of assay [1]: Binding affinity to hairpin double stranded DNA GC base pair in sodium cacodylate buffer at pH 6.8 assessed as triplex-forming ability measuring melting temperature after by UV melting experiment. The gist of the method: (§1)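 TFO and hairpin dsDNA target, each strand at 1.89 μM final, in 10 mM sodium cacodylate (pH 6.8) with 100 mM KCl and 50 mM MgCl₂. Annealed in boiling water, then cooled slowly to 5 °C. Melting was followed at 260 nm from 5 to 90 °C at 0.5 °C/min. Tm was taken by the two-point average method, mean of three independent runs.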

Assay [2] in a line: Binding affinity to hairpin double stranded DNA TA base pair in sodium cacodylate buffer at pH 6.8 assessed as triplex-forming ability measuring melting temperature after by UV melting experiment. The gist of the method: as §1
A short description of assay [3]: Binding affinity to hairpin double stranded DNA CG base pair in sodium cacodylate buffer at pH 6.8 assessed as triplex-forming ability measuring melting temperature after by UV melting experiment. In a few lines:
as §1

A short description of assay [4]: Binding affinity to hairpin double stranded DNA AT base pair in sodium cacodylate buffer at pH 6.8 assessed as triplex-forming ability measuring melting temperature after by UV melting experiment. The gist of the method: as §1

For 5 compounds, Tm results are on record in ChEMBL document CHEMBL2413013, “Triplex-forming ability of oligonucleotides containing 1-aryl-1,2,3-triazole nucleobases linked via a two atom-length spacer” (Bioorg Med Chem, 2013).

With `CC1=CN([C@H]2C[C@H](O[PH](OCCC#N)(OC(C)[C@H]3O[C@@H](n4ccc(N)nc4=O)C[C@@H]3O[PH](OCCC#N)(OC[C@H]3O[C@@H](n4cc(C)c(=O)[nH]c4=O)C[C@@H]3O[PH](OCCC#N)(OC(C)[C@H]3O[C@@H](n4ccc(N)nc4=O)C[C@@H]3O[PH](OCCC#N)(OC[C@H]3O[C@@H](n4cc(C)c(=O)[nH]c4=O)C[C@@H]3O)N(C(C)C)C(C)C)N(C(C)C)C(C)C)N(C(C)C)C(C)C)N(C(C)C)C(C)C)[C@@H](CO[PH](OCCC#N)(O[C@H]3C[C@H](n4ccc(N)nc4=O)O[C@@H]3C(C)O[PH](OCCC#N)(O[C@H]3C[C@H](n4cc(C)c(=O)[nH]c4=O)O[C@@H]3COP(=O)(O)O[C@H]3C[C@H](OCc4cn(-c5ccccc5)nn4)O[C@@H]3CO[PH](OCCC#N)(O[C@H]3C[C@H](n4cc(C)c(=O)[nH]c4=O)O[C@@H]3CO[PH](OCCC#N)(O[C@H]3C[C@H](n4ccc(N)nc4=O)O[C@@H]3C(C)O[PH](OCCC#N)(O[C@H]3C[C@H](n4cc(C)c(=O)[nH]c4=O)O[C@@H]3CO[PH](OCCC#N)(O[C@H]3C[C@H](n4cc(C)c(=O)[nH]c4=O)O[C@@H]3CO[PH](OCCC#N)(O[C@H]3C[C@H](n4cc(C)c(=O)[nH]c4=O)O[C@@H]3CO[PH](OCCC#N)(O[C@H]3C[C@H](n4cc(C)c(=O)[nH]c4=O)O[C@@H]3CO[PH](OCCC#N)(O[C@H]3C[C@H](n4cc(C)c(=O)[nH]c4=O)O[C@@H]3CO)N(C(C)C)C(C)C)N(C(C)C)C(C)C)N(C(C)C)C(C)C)N(C(C)C)C(C)C)N(C(C)C)C(C)C)N(C(C)C)C(C)C)N(C(C)C)C(C)C)N(C(C)C)C(C)C)N(C(C)C)C(C)C)O2)[C@@H](O)NC1=O` (stereo not given in full), the Tm in assay [1] is 22 °C; in assay [2] it was 20 °C; in assay [3], 22 °C; in assay [4], 20 °C.

Consider `Cc1cn([C@H]2C[C@H](O[PH](OCCC#N)(OC[C@H]3O[C@@H](n4cc(C)c(=O)[nH]c4=O)C[C@@H]3O[PH](OCCC#N)(OC[C@H]3O[C@@H](n4cc(C)c(=O)[nH]c4=O)C[C@@H]3O[PH](OCCC#N)(OC[C@H]3O[C@@H](n4cc(C)c(=O)[nH]c4=O)C[C@@H]3O[PH](OCCC#N)(OC[C@H]3O[C@@H](n4cc(C)c(=O)[nH]c4=O)C[C@@H]3O[PH](OCCC#N)(OC(C)[C@H]3O[C@@H](n4ccc(N)nc4=O)C[C@@H]3O[PH](OCCC#N)(OC[C@H]3O[C@@H](n4cc(C)c(=O)[nH]c4=O)C[C@@H]3O[PH](OCCC#N)(OC[C@H]3O[C@@H](OCc4cn(-c5ccc(CO)cc5)nn4)C[C@@H]3OP(=O)(O)OC[C@H]3O[C@@H](n4cc(C)c(=O)[nH]c4=O)C[C@@H]3O[PH](OCCC#N)(OC(C)[C@H]3O[C@@H](n4ccc(N)nc4=O)C[C@@H]3O[PH](OCCC#N)(OC[C@H]3O[C@@H](n4cc(C)c(=O)[nH]c4=O)C[C@@H]3O[PH](OCCC#N)(OC(C)[C@H]3O[C@@H](n4ccc(N)nc4=O)C[C@@H]3O[PH](OCCC#N)(OC[C@H]3O[C@@H](n4cc(C)c(=O)[nH]c4=O)C[C@@H]3O[PH](OCCC#N)(OC(C)[C@H]3O[C@@H](n4ccc(N)nc4=O)C[C@@H]3O[PH](OCCC#N)(OC[C@H]3O[C@@H](n4cc(C)c(=O)[nH]c4=O)C[C@@H]3O)N(C(C)C)C(C)C)N(C(C)C)C(C)C)N(C(C)C)C(C)C)N(C(C)C)C(C)C)N(C(C)C)C(C)C)N(C(C)C)C(C)C)N(C(C)C)C(C)C)N(C(C)C)C(C)C)N(C(C)C)C(C)C)N(C(C)C)C(C)C)N(C(C)C)C(C)C)N(C(C)C)C(C)C)N(C(C)C)C(C)C)[C@@H](CO)O2)c(=O)[nH]c1=O` (stereo not given in full), for which the Tm in assay [1] is 19 °C; in assay [2], 19 °C; in assay [3], 22 °C; in assay [4], 19 °C.

As for `Cc1cn([C@H]2C[C@H](O[PH](OCCC#N)(OC[C@H]3O[C@@H](n4cc(C)c(=O)[nH]c4=O)C[C@@H]3O[PH](OCCC#N)(OC[C@H]3O[C@@H](n4cc(C)c(=O)[nH]c4=O)C[C@@H]3O[PH](OCCC#N)(OC[C@H]3O[C@@H](n4cc(C)c(=O)[nH]c4=O)C[C@@H]3O[PH](OCCC#N)(OC[C@H]3O[C@@H](n4cc(C)c(=O)[nH]c4=O)C[C@@H]3O[PH](OCCC#N)(OC(C)[C@H]3O[C@@H](n4ccc(N)nc4=O)C[C@@H]3O[PH](OCCC#N)(OC[C@H]3O[C@@H](n4cc(C)c(=O)[nH]c4=O)C[C@@H]3O[PH](OCCC#N)(OC[C@H]3O[C@@H](CCc4cn(-c5ccccc5C(N)=O)nn4)C[C@@H]3OP(=O)(O)OC[C@H]3O[C@@H](n4cc(C)c(=O)[nH]c4=O)C[C@@H]3O[PH](OCCC#N)(OC(C)[C@H]3O[C@@H](n4ccc(N)nc4=O)C[C@@H]3O[PH](OCCC#N)(OC[C@H]3O[C@@H](n4cc(C)c(=O)[nH]c4=O)C[C@@H]3O[PH](OCCC#N)(OC(C)[C@H]3O[C@@H](n4ccc(N)nc4=O)C[C@@H]3O[PH](OCCC#N)(OC[C@H]3O[C@@H](n4cc(C)c(=O)[nH]c4=O)C[C@@H]3O[PH](OCCC#N)(OC(C)[C@H]3O[C@@H](n4ccc(N)nc4=O)C[C@@H]3O[PH](OCCC#N)(OC[C@H]3O[C@@H](n4cc(C)c(=O)[nH]c4=O)C[C@@H]3O)N(C(C)C)C(C)C)N(C(C)C)C(C)C)N(C(C)C)C(C)C)N(C(C)C)C(C)C)N(C(C)C)C(C)C)N(C(C)C)C(C)C)N(C(C)C)C(C)C)N(C(C)C)C(C)C)N(C(C)C)C(C)C)N(C(C)C)C(C)C)N(C(C)C)C(C)C)N(C(C)C)C(C)C)N(C(C)C)C(C)C)[C@@H](CO)O2)c(=O)[nH]c1=O` (stereo not given in full), the Tm was found to be 19 °C in assay [1], 18 °C in assay [2], 20 °C in assay [3] and 16 °C in assay [4].

With `Cc1cn([C@H]2C[C@H](O[PH](OCCC#N)(OC[C@H]3O[C@@H](n4cc(C)c(=O)[nH]c4=O)C[C@@H]3O[PH](OCCC#N)(OC[C@H]3O[C@@H](n4cc(C)c(=O)[nH]c4=O)C[C@@H]3O[PH](OCCC#N)(OC[C@H]3O[C@@H](n4cc(C)c(=O)[nH]c4=O)C[C@@H]3O[PH](OCCC#N)(OC[C@H]3O[C@@H](n4cc(C)c(=O)[nH]c4=O)C[C@@H]3O[PH](OCCC#N)(OC(C)[C@H]3O[C@@H](n4ccc(N)nc4=O)C[C@@H]3O[PH](OCCC#N)(OC[C@H]3O[C@@H](n4cc(C)c(=O)[nH]c4=O)C[C@@H]3O[PH](OCCC#N)(OC[C@H]3O[C@@H](CCc4cn(-c5ccccc5O)nn4)C[C@@H]3OP(=O)(O)OC[C@H]3O[C@@H](n4cc(C)c(=O)[nH]c4=O)C[C@@H]3O[PH](OCCC#N)(OC(C)[C@H]3O[C@@H](n4ccc(N)nc4=O)C[C@@H]3O[PH](OCCC#N)(OC[C@H]3O[C@@H](n4cc(C)c(=O)[nH]c4=O)C[C@@H]3O[PH](OCCC#N)(OC(C)[C@H]3O[C@@H](n4ccc(N)nc4=O)C[C@@H]3O[PH](OCCC#N)(OC[C@H]3O[C@@H](n4cc(C)c(=O)[nH]c4=O)C[C@@H]3O[PH](OCCC#N)(OC(C)[C@H]3O[C@@H](n4ccc(N)nc4=O)C[C@@H]3O[PH](OCCC#N)(OC[C@H]3O[C@@H](n4cc(C)c(=O)[nH]c4=O)C[C@@H]3O)N(C(C)C)C(C)C)N(C(C)C)C(C)C)N(C(C)C)C(C)C)N(C(C)C)C(C)C)N(C(C)C)C(C)C)N(C(C)C)C(C)C)N(C(C)C)C(C)C)N(C(C)C)C(C)C)N(C(C)C)C(C)C)N(C(C)C)C(C)C)N(C(C)C)C(C)C)N(C(C)C)C(C)C)N(C(C)C)C(C)C)[C@@H](CO)O2)c(=O)[nH]c1=O` (stereo not given in full), the Tm in assay [1] was 19 °C; in assay [2], 18 °C; in assay [3], 22 °C; in assay [4], 20 °C.

On to `Cc1cn([C@H]2C[C@H](O[PH](OCCC#N)(OC[C@H]3O[C@@H](n4cc(C)c(=O)[nH]c4=O)C[C@@H]3O[PH](OCCC#N)(OC[C@H]3O[C@@H](n4cc(C)c(=O)[nH]c4=O)C[C@@H]3O[PH](OCCC#N)(OC[C@H]3O[C@@H](n4cc(C)c(=O)[nH]c4=O)C[C@@H]3O[PH](OCCC#N)(OC[C@H]3O[C@@H](n4cc(C)c(=O)[nH]c4=O)C[C@@H]3O[PH](OCCC#N)(OC(C)[C@H]3O[C@@H](n4ccc(N)nc4=O)C[C@@H]3O[PH](OCCC#N)(OC[C@H]3O[C@@H](n4cc(C)c(=O)[nH]c4=O)C[C@@H]3O[PH](OCCC#N)(OC[C@H]3O[C@@H](OCc4cn(-c5cccc(CO)c5)nn4)C[C@@H]3OP(=O)(O)OC[C@H]3O[C@@H](n4cc(C)c(=O)[nH]c4=O)C[C@@H]3O[PH](OCCC#N)(OC(C)[C@H]3O[C@@H](n4ccc(N)nc4=O)C[C@@H]3O[PH](OCCC#N)(OC[C@H]3O[C@@H](n4cc(C)c(=O)[nH]c4=O)C[C@@H]3O[PH](OCCC#N)(OC(C)[C@H]3O[C@@H](n4ccc(N)nc4=O)C[C@@H]3O[PH](OCCC#N)(OC[C@H]3O[C@@H](n4cc(C)c(=O)[nH]c4=O)C[C@@H]3O[PH](OCCC#N)(OC(C)[C@H]3O[C@@H](n4ccc(N)nc4=O)C[C@@H]3O[PH](OCCC#N)(OC[C@H]3O[C@@H](n4cc(C)c(=O)[nH]c4=O)C[C@@H]3O)N(C(C)C)C(C)C)N(C(C)C)C(C)C)N(C(C)C)C(C)C)N(C(C)C)C(C)C)N(C(C)C)C(C)C)N(C(C)C)C(C)C)N(C(C)C)C(C)C)N(C(C)C)C(C)C)N(C(C)C)C(C)C)N(C(C)C)C(C)C)N(C(C)C)C(C)C)N(C(C)C)C(C)C)N(C(C)C)C(C)C)[C@@H](CO)O2)c(=O)[nH]c1=O` (stereo not given in full), for which the Tm in assay [1] worked out at 23 °C; in assay [2], 22 °C; in assay [3], 25 °C; in assay [4] it was 23 °C.
